Source: ChEMBL document CHEMBL1125034, “Design and synthesis of 4H-3,1-benzoxazin-4-ones as potent alternate substrate inhibitors of human leukocyte elastase” (J Med Chem, 1990)
pKi: −log10 of the molar value.

Experiments:
[1] = target: T1, Neutrophil elastase (Homo sapiens) (UniProt P08246); experiment: Component deacylation rate constant for interaction with human leukocyte elastase
T1 sequence (whole entry): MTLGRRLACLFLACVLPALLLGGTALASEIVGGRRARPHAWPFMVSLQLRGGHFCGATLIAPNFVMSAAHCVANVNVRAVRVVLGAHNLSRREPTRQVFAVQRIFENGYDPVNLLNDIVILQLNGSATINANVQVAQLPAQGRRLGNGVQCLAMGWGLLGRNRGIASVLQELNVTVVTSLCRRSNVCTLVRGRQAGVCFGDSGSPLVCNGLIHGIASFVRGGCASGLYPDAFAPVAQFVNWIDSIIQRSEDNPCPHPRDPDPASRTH

[2] = target: T1, Neutrophil elastase (Homo sapiens); experiment: Component acylation rate constant for interaction with human leukocyte elastase
[3] = Partition coefficient (logD7.4); type: physicochemical; conditions: octanol/water, pH 7.4
[4] = Alkaline hydrolysis rate of the compound; type: ADME
Summary of the method: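 Alkaline hydrolysis rate constants measured at several pH values at 25 °C. Loss of the long-wavelength UV chromophore (λmax typically 300-345 nm) was followed by spectrophotometer.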

Neutrophil elastase = target: T2, Neutrophil elastase (Homo sapiens, UniProt P08246); experiment: Inhibition of human leukocyte elastase
T2 sequence (P08246 whole entry): T1 sequence (whole entry)

Log koff [1]: -2.5 | Log kon [2]: 2.59 | logD [3]: 3.9 | Log kOH- [4]: 1.57 | pKi (Neutrophil elastase): 5.09
SMILES: O=c1oc(/C=C/c2ccccc2)nc2ccccc12
